Active and inactive are the calls of the source. The rule behind the calls is not given here.
Legend:
Aurora kinase B [1] = molecular target: T1, Aurora kinase B (Homo sapiens, UniProt Q96GD4); test: Inhibition of recombinant full length human N-terminal GST-tagged Aurora B expressed in baculovirus infected Sf9 cells at 10 uM using myelin basic protein as substrate after 60 mins by ADP-Glo luminescence assay relative to control
Summary of the method: (§1)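 Purified active Aurora A or Aurora B with myelin basic protein substrate and 10 µM ATP; compounds dissolved in DMSO and tested at a single concentration (10 µM screen, or 1 µM). Reaction 60 min at room temperature, then ADP-Glo reagent 30 min and detection reagent 30 min; luminescence read. Inhibition expressed relative to 10 µM staurosporine.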

[2] = molecular target: T2, Aurora kinase A (Homo sapiens) (UniProt O14965); test: Inhibition of recombinant full length human N-terminal GST-tagged Aurora A expressed in baculovirus infected Sf9 cells at 10 uM using myelin basic protein as substrate after 60 mins by ADP-Glo luminescence assay relative to control; summary of the method: as §1
T2 sequence (whole entry): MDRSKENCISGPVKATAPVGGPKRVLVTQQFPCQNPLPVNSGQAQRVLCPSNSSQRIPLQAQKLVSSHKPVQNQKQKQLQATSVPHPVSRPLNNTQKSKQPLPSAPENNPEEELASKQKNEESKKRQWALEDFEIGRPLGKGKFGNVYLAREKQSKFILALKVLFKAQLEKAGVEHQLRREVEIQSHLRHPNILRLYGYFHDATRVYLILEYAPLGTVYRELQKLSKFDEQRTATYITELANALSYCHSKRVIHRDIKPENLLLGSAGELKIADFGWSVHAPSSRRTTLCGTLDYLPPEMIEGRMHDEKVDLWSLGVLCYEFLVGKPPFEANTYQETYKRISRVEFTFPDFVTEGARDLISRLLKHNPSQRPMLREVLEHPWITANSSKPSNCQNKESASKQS

Aurora kinase B [3] = molecular target: T1, Aurora kinase B; test: Inhibition of recombinant full length human N-terminal GST-tagged Aurora B expressed in baculovirus infected Sf9 cells at 1 uM using myelin basic protein as substrate after 60 mins by ADP-Glo luminescence assay relative to control; summary of the method: as §1
HeLa [4] = test: Cell cycle arrest in human HeLa cells assessed as increase in accumulation at G2/M phase at 50 uM after 24 hrs by propidium iodide staining based flow cytometry relative to control; type: functional
Summary of the method: (§2)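 HeLa cells seeded the day before and exposed to inhibitor (10 or 50 µM) or DMSO for 24 h, harvested non-enzymatically, fixed in cold 70% EtOH at 4 °C for 2 h, stained with PI/Triton X-100 solution containing RNase A (25 °C, 20 min, dark). Cell cycle distribution was measured by flow cytometry, and the G2/M percentage was compared with DMSO.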

Aurora kinase B [5] = molecular target: T1, Aurora kinase B; test: Inhibition of recombinant full length human N-terminal GST-tagged Aurora B expressed in baculovirus infected Sf9 cells using myelin basic protein as substrate after 60 mins by ADP-Glo luminescence assay
Summary of the method: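 ADP-Glo assay with purified active Aurora B, myelin basic protein substrate, 10 µM ATP, 60 min kinase reaction at room temperature followed by luminescence detection. IC50 determined for compounds exceeding 50% inhibition relative to staurosporine, calculated by curve fitting.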

[6] = molecular target: T2, Aurora kinase A (Homo sapiens); test: Inhibition of recombinant full length human N-terminal GST-tagged Aurora A expressed in baculovirus infected Sf9 cells at 1 uM using myelin basic protein as substrate after 60 mins by ADP-Glo luminescence assay relative to control; summary of the method: as §1
Aurora kinase B [7] = molecular target: T1, Aurora kinase B; test: Inhibition of Aurora B in human HeLa cells assessed as reduction in histone H3 phosphorylation at Ser10 residue after 1 hr by Western blot analysis; type: cell-based
Summary of the method: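 HeLa cells synchronized in mitosis by a 16 h Monastrol block, then released into Monastrol-free medium containing inhibitor at graded concentrations; Hesperadin 5 µM and DMSO as references. Cells harvested 1 h after release, lysed in RIPA with protease/phosphatase inhibitors, 20 µg protein resolved on 8~15% SDS-PAGE. Immunoblotted for phospho-H3S10, total histone H3, α-tubulin and Aurora B.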

HeLa [8] = test: Cell cycle arrest in human HeLa cells assessed as accumulation at G2/M phase at 50 uM after 24 hrs by propidium iodide staining based flow cytometry (reference value: 12 %); type: functional; summary of the method: as §2

T1 sequence (Q96GD4 whole entry): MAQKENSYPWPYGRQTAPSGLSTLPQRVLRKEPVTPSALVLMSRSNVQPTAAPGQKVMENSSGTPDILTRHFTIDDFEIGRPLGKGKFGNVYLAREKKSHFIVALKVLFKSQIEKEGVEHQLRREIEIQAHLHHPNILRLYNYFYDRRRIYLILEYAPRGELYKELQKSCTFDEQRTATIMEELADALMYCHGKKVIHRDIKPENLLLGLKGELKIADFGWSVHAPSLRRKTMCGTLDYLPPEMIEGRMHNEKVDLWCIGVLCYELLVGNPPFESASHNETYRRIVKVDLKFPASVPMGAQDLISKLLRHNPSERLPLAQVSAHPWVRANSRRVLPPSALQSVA

SMILES | inhibition (Aurora kinase B [1]) | inhibition [2] | inhibition (Aurora kinase B [3]) [%] | IC50 (Aurora kinase B [5]) [nM] | inhibition [6] | also measured
O=C(Nc1ccc(F)cc1)n1ccc(CNc2nc3ccc(OCCN4CCOCC4)cc3s2)n1 | 5% |  |  |  |  | 
O=C(Nc1ccccc1)n1ccc(CNc2nc3ccc(OCCN4CCOCC4)cc3s2)n1 | 12% |  |  |  |  | 
O=C(Nc1ccc(CNc2nc3ccc(OCCN4CCOCC4)cc3s2)cc1)c1ccccc1 | 25% | inactive |  |  |  | 
O=C(Nc1cccc(CNc2nc3ccc(OCCN4CCOCC4)cc3s2)c1)c1ccc([N+](=O)[O-])cc1 | 17% | inactive |  |  |  | 
O=S(=O)(Nc1ccc(CNc2nc3ccc(OCCN4CCOCC4)cc3s2)cc1)c1ccc(F)cc1 | 30% | inactive |  |  |  | 
O=C(Nc1ccc(Br)cc1)Nc1ccc(CNc2nc3ccc(OCCN4CCOCC4)cc3s2)cc1 |  |  | 83 | 90 | 9% | fold change (FC) (HeLa [4]): >2; inhibition (Aurora kinase B [7]): Dose-dependent effect
O=C(Nc1ccc(CNc2nc3ccc(OCCN4CCOCC4)cc3s2)cc1)c1cccc(Cl)c1 | 91% | inactive |  | 1400 |  | 
O=C(Nc1ccc(Cl)cc1)Nc1ccc(CNc2nc3ccc(OCCN4CCOCC4)cc3s2)cc1 |  |  | 100 | 120 | inactive | Activity (HeLa [8]): 17%; inhibition (Aurora kinase B [7]): Dose-dependent effect
COc1ccc(NC(=S)Nc2ccc(CNc3nc4ccc(OCCN5CCOCC5)cc4s3)cc2)cc1 |  |  | 72 | 360 | inactive | 
O=C(Nc1ccc(Cl)cc1)Nc1ccc(CNc2nc3ccc(OCCN4CCCCC4)cc3s2)cc1 |  |  | 5 | 2300 | inactive | 
O=C(Nc1cccc(CNc2nc3ccc(OCCN4CCOCC4)cc3s2)c1)c1ccccc1 | 24% | inactive |  |  |  | 
O=C(Nc1cccc(CNc2nc3ccc(OCCN4CCOCC4)cc3s2)c1)c1ccc(Cl)cc1 | 42% | inactive |  | 6200 |  | 
O=C(Nc1ccccc1)Nc1cccc(CNc2nc3ccc(OCCN4CCOCC4)cc3s2)c1 |  |  | 37 | 3100 | inactive | 
O=C(Nc1ccc(Cl)cc1)Nc1cccc(CNc2nc3ccc(OCCN4CCOCC4)cc3s2)c1 |  |  | 31 | 1200 | inactive | 
S=C(Nc1ccc(Cl)cc1)Nc1ccc(CNc2nc3ccc(OCCN4CCOCC4)cc3s2)cc1 |  |  | 94 | 110 | 3% | 
O=C(Nc1ccc(CNc2nc3ccc(OCCN4CCOCC4)cc3s2)cc1)c1ccc(Cl)cc1 | 59% | inactive |  | 3000 |  | 

SMILES | inhibition (Aurora kinase B [1]) | inhibition [2] | inhibition (Aurora kinase B [3]) [%] | IC50 (Aurora kinase B [5]) [nM] | inhibition [6] | also measured
O=C(Nc1ccc(Cl)c(Cl)c1)n1ccc(CNc2nc3ccc(OCCN4CCOCC4)cc3s2)n1 | 46% |  |  |  |  | 
O=C(Nc1ccc(Br)cc1)n1ccc(CNc2nc3ccc(OCCN4CCOCC4)cc3s2)n1 | 31% |  |  |  |  | 
O=C(Nc1ccccc1)Nc1ccc(CNc2nc3ccc(OCCN4CCOCC4)cc3s2)cc1 |  |  | 91 | 270 | inactive | 
O=S(=O)(Nc1ccc(CNc2nc3ccc(OCCN4CCOCC4)cc3s2)cc1)c1ccccc1 | 16% | inactive |  |  |  | 
O=S(=O)(Nc1ccc(CNc2nc3ccc(OCCN4CCOCC4)cc3s2)cc1)c1ccc(Cl)cc1 | 28% | inactive |  |  |  | 
O=C(Nc1ccccc1CNc1nc2ccc(OCCN3CCOCC3)cc2s1)c1ccccc1 | inactive | inactive |  |  |  | 
COc1ccc(C(=O)Nc2ccc(CNc3nc4ccc(OCCN5CCOCC5)cc4s3)cc2)cc1 | 85% | inactive |  | 700 |  | 
O=C(Nc1ccc(Cl)cc1)n1ccc(CNc2nc3ccc(OCCN4CCOCC4)cc3s2)n1 | 31% |  |  |  |  | 
O=C(Nc1ccc(F)cc1)Nc1ccc(CNc2nc3ccc(OCCN4CCOCC4)cc3s2)cc1 |  |  | 44 | 700 | inactive | 
O=C(Nc1cccc(CNc2nc3ccc(OCCN4CCOCC4)cc3s2)c1)c1ccc(F)cc1 | 56% | inactive |  | 9000 |  | 
O=C(Nc1ccc(CNc2nc3ccc(OCCN4CCOCC4)cc3s2)cc1)Nc1ccc(Cl)c(Cl)c1 |  |  | 77 | 270 | 2% | 
COc1ccc(NC(=O)Nc2ccc(CNc3nc4ccc(OCCN5CCOCC5)cc4s3)cc2)cc1 |  |  | 79 | 250 | inactive | 
O=C(Nc1ccc(CNc2nc3ccc(OCCN4CCOCC4)cc3s2)cc1)Nc1cccc(Cl)c1 |  |  | 67 | 460 | inactive | 
O=C(Nc1cccc(Cl)c1)Nc1cccc(CNc2nc3ccc(OCCN4CCOCC4)cc3s2)c1 |  |  | 33 | 1000 | inactive | 
O=C(Nc1cccc(CNc2nc3ccc(OCCN4CCOCC4)cc3s2)c1)c1cccc(Cl)c1 | 30% | inactive |  |  |  | 
CN(C)CCOc1ccc2nc(NCc3ccc(NC(=O)Nc4ccc(Cl)cc4)cc3)sc2c1 |  |  | 65 | 320 | inactive | 
